Hits are enriched below; roughly 4.1% of the tested compounds scored in any of these assays.
Cl transport mod: KCC2 cotransporter modulators, thallium flux, primary screen, cell-based, HEK293 KCC2, FluoZin-2 fluorescence, MLSMR | Solute carrier family 12 member 5 (Homo sapiens), Q9H2X9 | KCC2 cells, thallium flux FluoZin-2 fluorescence | B-score of Tl+ flux slope (higher = more flux/activation; lower = inhibition) at 10 µM | hit rate 2.2% among 190,000 | AID 1456, 2008;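 active = thallium flux slope and its plate-corrected score both differing from the plate sample mean at a set confidence after two filtering rounds, in either direction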;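 also: slope of fluorescence scaled to starting intensity during 10 to 20 s after thallium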
Target sequence (Q9H2X9 whole entry, looked up): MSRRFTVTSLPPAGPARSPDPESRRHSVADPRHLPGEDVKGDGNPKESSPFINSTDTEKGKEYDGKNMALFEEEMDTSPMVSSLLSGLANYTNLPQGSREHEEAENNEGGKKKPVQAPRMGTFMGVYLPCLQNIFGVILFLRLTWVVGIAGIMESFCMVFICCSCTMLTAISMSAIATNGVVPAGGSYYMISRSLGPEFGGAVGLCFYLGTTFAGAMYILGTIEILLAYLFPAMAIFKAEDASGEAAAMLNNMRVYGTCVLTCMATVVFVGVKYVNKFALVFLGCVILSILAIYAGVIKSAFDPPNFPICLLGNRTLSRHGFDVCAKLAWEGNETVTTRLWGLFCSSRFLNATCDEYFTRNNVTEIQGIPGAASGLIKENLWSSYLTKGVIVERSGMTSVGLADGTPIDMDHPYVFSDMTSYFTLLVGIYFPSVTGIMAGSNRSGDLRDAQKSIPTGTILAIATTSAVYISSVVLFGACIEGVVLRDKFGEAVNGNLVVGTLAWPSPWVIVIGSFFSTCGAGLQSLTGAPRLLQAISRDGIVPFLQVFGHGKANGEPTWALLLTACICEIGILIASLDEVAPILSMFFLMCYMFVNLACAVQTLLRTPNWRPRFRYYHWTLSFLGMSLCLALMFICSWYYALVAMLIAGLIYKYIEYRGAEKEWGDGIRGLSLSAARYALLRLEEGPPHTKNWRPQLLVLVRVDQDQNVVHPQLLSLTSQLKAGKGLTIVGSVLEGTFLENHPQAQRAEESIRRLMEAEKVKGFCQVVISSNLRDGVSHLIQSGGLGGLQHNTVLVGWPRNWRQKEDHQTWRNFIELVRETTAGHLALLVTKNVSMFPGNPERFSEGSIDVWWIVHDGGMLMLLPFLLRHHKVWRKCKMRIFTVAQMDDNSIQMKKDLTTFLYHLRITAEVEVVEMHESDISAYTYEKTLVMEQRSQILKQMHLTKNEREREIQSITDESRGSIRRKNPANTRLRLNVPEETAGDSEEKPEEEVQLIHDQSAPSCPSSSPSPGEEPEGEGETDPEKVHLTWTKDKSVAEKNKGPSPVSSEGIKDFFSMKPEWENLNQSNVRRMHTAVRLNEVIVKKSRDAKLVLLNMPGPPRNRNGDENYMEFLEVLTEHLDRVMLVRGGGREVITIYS
Redox H2O2 prof: compounds producing H2O2 with reducing agent – biochemical, NIH compound library profiling, artefact control for MLSCN library redox annotation, primary screen; DTT-dependent redox cycling H2O2, phenol red/HRP absorbance; 100% = 100 µM peroxide control, 0% = buffer; hit rate 0.03% among 200,000; activation, % at 10 µM; AID 878, 2007;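 active = activation of at least 50% relative to the plate's high and low controls in the primary single-dose screen; inactive = activation below 50%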;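 also: compound incubated with DTT at 0.8 mM final as the reducing agent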
Autophagy mod: autophagy modulators in MEF cells, primary screen, imaging, high-content, MEF GFP-LC3 | MEF GFP-LC3 puncta imaging; test concentration mostly 10 µM | calls only at 10 µM (by protocol) | hit rate 0.98% among 190,000 | AID 463193, 2010;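 active = percentage of spot-positive cells more than 3 SD above its plate mean, without a fluorescence outlier flag or 80% toxicity; inconclusive = no clear call, values can overlap the other calls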
ROMK primary: ROMK potassium channel modulators, primary screen, cell-based, thallium flux, MLSMR library; ATP-sensitive inward rectifier potassium channel 1 (Homo sapiens), P48048; Tet-inducible ROMK, thallium flux fluorescence; actives lie on both sides; B-score at 10 µM; hit rate 2% among 130,000; AID 1918, 2009;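 active = signal ratio slope over the read window, or its plate-corrected B-score, at least 3 SD from the plate mean, either direction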;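 also: B-score of the F/F0 ratio slope over 7 to 12 s after thallium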
Dynein transport: inhibitors of GR-EGFP nuclear translocation, primary screen, dynein cargo transport inhibitor project, imaging, high-content, 3617.4 mouse cells; hit rate 0.47% among 220,000; test concentration mostly 20 µM; stimulated with dexamethasone, 1 µM; hits give low values; z-score, hits read low;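 active = plate z-score of nuclear minus cytoplasmic receptor signal below a set negative limit, without overly bright fluorescence or cell loss, cut at about -3.5 in these data, passing the limit was not always enough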;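 also: z-score of nuclear minus cytoplasmic ring GR-EGFP intensity difference per well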
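Also added: dexamethasone, 1.0 µM final. Medium: tet-free, stripped-serum medium. Detection: fixed, Hoechst-stained cells imaged at 10x for EGFP. Read-out: nuclear-to-cytoplasmic GR-EGFP distribution per well. Times: induction 48 h, compound 1 h, agonist 30 min.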
ROMK hit retest: ROMK channel modulator hit retest, confirmation, cell-based, thallium flux, duplicate, resupplied hits; normalized thallium flux (F/F0 slope) at 10 µM; shares compounds with ROMK primary; fluorescence ratio; hits give low values; hit rate 54% among 3,000; AID 1917, 2009;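 active = Flux at 10 µM at least 3 SD below or above vehicle control mean in one or both replicates; inconclusive = no clear call, values can overlap the other calls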
A number is an active result; n = inactive; u = inconclusive; x = not tested or not shown; + = active, no number.

SMILES	Cl transport mod	Redox H2O2 prof	Autophagy mod	ROMK primary	Dynein transport	ROMK hit retest
Cc1ccc(C(c2nnnn2C(C)(C)C)N2CCN(C3CCCC3)CC2)cc1 (stereo unspecified)	n	n	n	-5	n	n
CCOC(=O)c1c(C)[nH]c(N=Nc2cccc(OC)c2)c1C	n	n	n	n	n	x
Cc1ccc(NC(=S)NCC2CCN(C(C)c3ccccc3)C2)cc1C (stereo unspecified)	n	n	n	-4.2	n	0.059
CC(C)Cc1nc2sc3c(c2c(=O)n1N)CC(C)(C)OC3	n	x	x	n	n	x
CC1CCCN(S(=O)(=O)c2ccc(C(=O)Nc3nnc(-c4ccccn4)o3)cc2)C1 (stereo unspecified)	n	n	n	n	n	x
COc1ccc(N2CCN(c3c(S(=O)(=O)c4ccccc4)cnc4ccc(OC)cc34)CC2)cc1	n	n	n	x	n	u
COc1cccc(-c2nc(N3CCCC3)c3ccccc3n2)c1O	x	x	x	x	n	x
N#CC1=C(N)C(C#N)(C#N)[C@H](c2c(F)cccc2F)[C@H]2CC3(CC=C12)OCCO3	n	n	n	-3.6	n	0.053
N#C/C(=C/c1ccc([N+](=O)[O-])cc1)C(N)=O	n	n	n	-3.7	n	0.06
O=C(NC(=S)N1CCN(C/C=C/c2ccccc2)CC1)c1cccnc1	n	x	x	n	n	x
COC(=O)c1ccc2c(=O)n(CCCCCC(=O)N3CCN(c4ccccc4)CC3)c(=O)[nH]c2c1	n	n	n	x	n	n
COC(=O)CCC(=O)Nc1sc2c(c1C#N)CCCC2	n	n	n	5.9	n	n
O=C(NC1CC2CCC(C1)N2Cc1nnnn1Cc1ccco1)NC12CC3CC(CC(C3)C1)C2 (stereo unspecified)	n	n	n	x	n	x
CC(C)(C)CC(C)(C)NCC(O)COc1c(F)cc(Br)cc1F (stereo unspecified)	n	n	n	-3.23	n	0.0536
CCCCN(CC)c1nc(N)c(C#N)c(CC#N)c1C#N	n	n	n	-3.1	n	0.055
Cc1cc(C(F)(F)F)n(-c2nc(C(=O)NN)cs2)n1	n	n	n	n	n	x
Cc1cc2c(N=NC(=O)CCc3ccccc3)c(O)[nH]c2cc1Br	n	n	n	n	n	x
Cc1cccn2c(CN3CCCN(C=O)CC3)c(C(=O)N(C)CCc3ccccc3)nc12	n	n	n	n	n	x
Cc1cc(C(=O)OCC(=O)N2c3ccccc3CC2C)c(C)o1 (stereo unspecified)	n	n	n	n	n	u
CCOC(=O)c1ccccc1NS(=O)(=O)c1ccc(C)cc1	n	n	n	n	n	x
O=C(/C=C/c1ccccc1)NC1CC2CCCC(C1)N2Cc1ccccc1 (stereo unspecified)	n	x	x	x	n	x
c1ccc2c(N3CCCCCC3)nc(-c3ccncc3)nc2c1	n	n	n	-2.8	n	u
CC(C)c1ccc(OCC(=O)N(c2ccccn2)C2CCCCC2)cc1	n	n	n	-2.6	n	0.055
O=C(NNc1nc2c(F)cccc2s1)c1ccc(F)cc1	n	n	n	n	n	x
CCCc1[nH]nc2c1C(c1ccoc1)C(C#N)=C(N)O2 (stereo unspecified)	n	n	n	-3.7	n	0.052
SMILES	Cl transport mod	Redox H2O2 prof	Autophagy mod	ROMK primary	Dynein transport	ROMK hit retest
CC(C)CNC(=O)c1nc(-c2ccccc2)n(-c2ccccc2)n1	n	n	n	x	n	n
CCN(CC)C(=O)COc1ccc(/C=C(\C#N)S(=O)(=O)c2ccccc2)cc1OC	n	n	n	n	n	x
CN(C)c1cccc(NC(=O)c2ccco2)c1	n	n	n	2.6	n	n
CCN1CCc2nc3ccccc3c(C(=O)Nc3ccc(C#N)cc3)c2C1	n	n	n	n	n	x
Cc1cccc(C)c1NC(=O)c1ccc(-c2ccc(Cl)cc2Cl)o1	n	n	n	-2.9	n	0.052
O=[N+]([O-])c1cc(Br)c(O)c(C=Nc2ccc(N3CCOCC3)cc2)c1	n	n	n	n	n	x
COC(=O)NC(=S)Nc1ccc(Oc2ccc(Cl)cc2)c(Cl)c1	x	n	n	n	n	x
CCc1ccc(C(=O)CN2C(=O)NC(C)(CCc3ccccc3)C2=O)cc1 (stereo unspecified)	n	n	n	x	n	x
COc1ccc(S(=O)(=O)NC(CC(=O)NCCc2ccc(OC)c(OC)c2)C(C)C)cc1 (stereo unspecified)	n	n	n	x	n	x
COc1ccc(-n2cc(CNCCc3cnc[nH]3)c(-c3cccc(F)c3)n2)cc1	x	n	n	-1.9	n	0.061
COc1ccc(CCC(C)NC2C3CC4CC(C3)CC2C4)cc1 (stereo unspecified)	n	n	n	x	n	0.057
O=C(COC(=O)c1ccc(S(=O)(=O)N2CCCC2)cc1)NCc1ccco1	n	x	x	x	n	x
CCCOc1ccc(-c2nc(OCC)c3ccccc3n2)cc1	x	n	n	n	n	x
CCC1=NN2C(=N)/C(=C/c3c(C)nn(-c4ccccc4)c3Cl)C(=O)N=C2S1	n	n	n	-3.1	n	0.047
CN1Cc2cccc3c2C(Cc2ccccc2S3)C1 (stereo unspecified)	n	n	n	x	n	x
N#CC1=C(N)NC(SCC(=O)c2ccc(Cl)cc2)=C(C#N)C12CCCC2	n	n	n	-2.3	n	0.066
O=C1NN(c2ccccc2)C(=O)/C1=C\c1ccc(-c2cc([N+](=O)[O-])ccc2O)o1	x	n	n	x	n	0.054
CCOc1ccccc1NC(=S)NCCc1ccccc1	n	n	n	n	n	x
NS(=O)(=O)c1cccc(NC(=O)COC(=O)C2CCCCC2)c1	n	n	n	n	n	x
O=C(CNC(=O)c1cccs1)N/N=C/c1ccco1	n	n	n	3.4	n	0.067
CC(CCc1ccccc1)NC(=O)COC(=O)C1CCC(C(C)(C)C)CC1 (stereo unspecified)	n	n	n	x	n	x
COc1ccccc1C(=O)O/N=C(\N)c1ccccn1	n	x	x	x	n	n
CCC(=O)N(C)CCc1cc2c(c(OC)c1/C=N/NC(=O)c1ccncc1)OCO2	n	x	x	-2	n	n
CCOC(=O)N=Nc1c(O)n(CC)c2ccccc12	n	n	n	n	n	x
CCOC(=O)C1CCN(c2ccc([N+](=O)[O-])c(C(C)=O)c2)CC1	n	n	n	-3	n	n
O=c1c(Cc2ccccc2)c(O)c2cccc3c4c(n1c23)CCCC4	n	x	x	3.8	n	u
